The values below come from article PMC8751737 (International journal of pharmaceutics, 2021).

Usually IC50 stands for the concentration that inhibits the measured activity by half.

In data set [1] the test system is BT474. Kind of data set: Antiproliferative activity, CellTiter-Glo assay. To be noted: read-out: IC50 (72 Hours) BT474, 72 h incubation, triplicate. The format is cell-based, human. The essentials: (§1)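 Cells were plated in 96-well plates and held 24 h at 37 °C in 5% CO2. Media with 10% FBS, 1% penicillin-streptomycin and 1% insulin were RPMI-1640 for BT474, EMEM for Calu-3 and Fibroblast Basal Medium for HLFs. Test compound or liposome was added at 0.001–100 μM for 72 h. Cells were PBS-washed before CellTiter-Glo luminescence. Triplicate runs; IC50 from dose-response plot.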
In general terms: Cellular ATP, detected with luciferase, serves as a proxy for viable cell number.

The subject of data set [2] is Calu-3. Kind of data set: Apoptosis study. The format is cell-based, human. The settings on record: Calu-3, 3 μM, 12 h, annexin V-FITC/PI, n=3. The gist of the method:
(§2)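 Cells were seeded at 2×10⁵ cells/mL in flasks and cultured 24 h. At 70% confluence they were exposed to 3 μM test compound in serum-free medium for 12 h. Cells were then trypsinized, washed in ice-cold PBS and resuspended in binding buffer at 2.5×10⁶ cells/mL. Staining with annexin V-FITC plus propidium iodide ran 15 min before flow cytometry.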

Data set [3] deals with Calu-3 bearing nude mice. Description: In vivo antitumor activity. On the set-up: species or system BALB/c nude mice. The settings on record: intravenous, Dox-equivalent dose 6 mg kg−1 every four days, mean ± SD, n=5. The essentials:
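Male and female BALB/c nude mice (22–35 g) received 1×10⁷ Calu-3 cells in 100 μL culture medium subcutaneously in the right back. At 30–50 mm³ tumors, mice were randomized (n = 5/group). Dosing was intravenous every four days, with PBS as control. Tumor volume was measured every four days. Mice were killed at 38 days and tumors weighed.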

In data set [4] the test system is MCF-7 spheroids. Description: In vitro tumor growth inhibition in 3D tumor spheroids. Format: cell-based, human. To be noted: 3 μM, 5 days. The gist of the method: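 MCF-7 cells (40 μL at 125 cells/μL) grown as hanging-drop spheroids at 37 °C, 5% CO2, humidified, until about 100–200 μm, then moved to round-bottom 96-well plates (day zero). Treated with test compound at 3 μM, with untreated controls. Imaged for five consecutive days under a 4× objective, and volume calculated as 0.5 × length × width².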

In data set [5] the test system is Calu-3 bearing nude mice. Description: Toxicity study. Format: in vivo, BALB/c nude mice. The essentials: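 Same Calu-3 xenograft nude mice and intravenous dosing every four days, with a PBS control group. Body weight was recorded every four days during the efficacy study. At termination (38 days), heart, liver, spleen, kidney and lung tumor were formalin-fixed and paraffin-embedded. Sections of 5 μm were H&E-stained and examined microscopically by a toxicologist.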

In data set [6] the test system is BT474 3D tumor spheroids. Description: Antiproliferative activity in multicellular 3D tumor spheroid. The format is cell-based, human. To be noted: read-out: 3D tumor spheroid IC50 (72 Hours) BT474, hanging drop spheroids, CellTiter-Glo 3D, mean ± SD, n=3. The essentials:
(§3)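 Hanging-drop spheroids seeded at 500 cells/μL in 40 μL of medium and formed over 24 h at 37 °C, 5% CO2, humidified. Spheroids moved to round-bottom 96-well plates in serum-free medium and treated with test compound at 0.01–100 μM for 72 h at 37 °C. Viability read by CellTiter-Glo 3D luminescence, and IC50 derived from the dose-response.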

The test system of data set [7] is Calu-3 3D tumor spheroids. The description is as above. Format: cell-based, human. The settings on record: read-out: 3D tumor spheroid IC50 (72 Hours) Calu-3, hanging drop spheroids, CellTiter-Glo 3D, mean ± SD, n=3. The essentials: as §3
Data set [8] has as its system non-cancerous lung fibroblast cells (HLFs). Description: Antiproliferative activity, CellTiter-Glo assay. To be noted: read-out: IC50 (72 Hours) HLFs, 72 h incubation, triplicate. Format: cell-based, human. The essentials:
as §1

For data set [9], the system named is Calu-3. Kind of data set: Antiproliferative activity, CellTiter-Glo assay. The format is cell-based, human. To be noted: read-out: IC50 (72 Hours) Calu-3, 72 h incubation, triplicate. The essentials: as §1
The subject of data set [10] is MCF-7 3D tumor spheroids. Description: Antiproliferative activity in multicellular 3D tumor spheroid. Format: cell-based, human. To be noted: read-out: 3D tumor spheroid IC50 (72 Hours) MCF-7, hanging drop spheroids, CellTiter-Glo 3D, mean ± SD, n=3. The gist of the method: as §3
In data set [11] the test system is BT474. Description: Apoptosis study. Format: cell-based, human. The settings on record: BT474, 3 μM, 12 h, annexin V-FITC/PI, n=3. The gist of the method:
as §2

On to `COc1cccc2c1C(=O)c1c(O)c3c(c(O)c1C2=O)C[C@@](O)(C(=O)CO)C[C@@H]3O[C@H]1C[C@H](N)[C@H](O)[C@H](C)O1` [Free Dox, Doxorubicin], for which the IC50 in [1] was 399 ± 79 nM; in data set [6], 845 ± 58 nM; in data set [7], 745 ± 54 nM; in data set [8], 170 ± 82 nM; in data set [9] it was 158 ± 75 nM; in data set [10], 548 ± 125 nM. The figures for the “total percentage of apoptosis” value in [2] and in data set [11] were 16.83% and 35.49%, respectively. In addition, in [3], the “mean tumor size at 38 days after implantation” value is 68.26 ± 25.89 mm^3. Further, the “mean tumor weight at 38 days after implantation” value in [3] is given as 162.8 ± 21.98 mg. Besides, in [4], the “inhibition of spheroid growth” value is listed as “significant inhibition of spheroidal tumor growth”. Also, in data set [5] (Dox-equivalent 6 mg kg−1 every four days, 38 days after tumor implantation), the body weight loss entry is “significant weight loss”. For the same molecule, the “histopathology of heart tissues” value in [5] (H&E, at 38 days, compared to control group) is reported as “some amount of vascular degeneration”. Also, the “histopathology of liver and kidneys” value in data set [5] (H&E, at 38 days, compared to control group (PBS)) is “no apparent inflammatory reaction, structural modification, or pathological abnormalities”. The histopathology of spleen entry in data set [5] (H&E, at 38 days, compared with control group) was “loss of lymphoid blue matter and deposition of red matter”.
